For assay [1], the target named is Fibroblast growth factor receptor 1 (Homo sapiens) (UniProt P11362). Briefly: Inhibition of FGFR1 at 10 uM by HTRF assay relative to control. The procedure, abridged: (§1)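 HTRF kinase assay, one panel of kinases. Inhibitor stock 50 µM in 100% DMSO; tested at 10 µM. ATP and substrate at final levels near Km. Final buffer: 50 mM Hepes/NaOH pH 7.4, 40 µM Na3VO4, 0.005% Tween-20, 1 mM DTT, MnCl2 or MgCl2 at kinase-dependent levels. Started by adding ATP/substrate. Reaction run at room temperature, time varied by kinase. Detection mix in 50 mM Hepes pH 7.4, 0.1% BSA, 150 mM KF, incubated ≥1 h at room temperature. Activity expressed as % of uninhibited control; n=2.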
Sequence of Fibroblast growth factor receptor 1 (Homo sapiens) (P11362 22-822 limits assumed): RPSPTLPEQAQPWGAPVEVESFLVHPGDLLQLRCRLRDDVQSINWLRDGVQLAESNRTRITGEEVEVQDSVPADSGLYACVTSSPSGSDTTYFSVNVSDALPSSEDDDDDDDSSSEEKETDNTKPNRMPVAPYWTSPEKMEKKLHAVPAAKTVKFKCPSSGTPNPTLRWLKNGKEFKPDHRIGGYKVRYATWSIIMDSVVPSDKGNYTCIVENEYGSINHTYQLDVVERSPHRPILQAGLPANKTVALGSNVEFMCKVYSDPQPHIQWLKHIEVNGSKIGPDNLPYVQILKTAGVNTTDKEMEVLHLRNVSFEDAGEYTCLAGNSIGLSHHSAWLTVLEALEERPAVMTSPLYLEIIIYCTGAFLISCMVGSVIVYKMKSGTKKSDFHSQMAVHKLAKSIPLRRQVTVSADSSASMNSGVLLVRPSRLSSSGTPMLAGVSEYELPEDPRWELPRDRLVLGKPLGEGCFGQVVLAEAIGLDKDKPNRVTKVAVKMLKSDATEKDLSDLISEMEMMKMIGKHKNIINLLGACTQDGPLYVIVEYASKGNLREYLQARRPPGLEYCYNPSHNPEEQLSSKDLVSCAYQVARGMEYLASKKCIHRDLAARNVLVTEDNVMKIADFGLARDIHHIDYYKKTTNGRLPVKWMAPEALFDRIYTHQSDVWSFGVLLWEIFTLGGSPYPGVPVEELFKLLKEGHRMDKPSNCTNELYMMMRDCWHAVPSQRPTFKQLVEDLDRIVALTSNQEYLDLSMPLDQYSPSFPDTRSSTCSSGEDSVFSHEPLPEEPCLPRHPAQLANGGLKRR
On the technique in general: In TR-FRET formats the signal depends on donor and acceptor labels being close together.

Assay [2] addresses T1, Inhibitor of nuclear factor kappa-B kinase subunit beta (Homo sapiens) (UniProt O14920).
T1 sequence (whole entry): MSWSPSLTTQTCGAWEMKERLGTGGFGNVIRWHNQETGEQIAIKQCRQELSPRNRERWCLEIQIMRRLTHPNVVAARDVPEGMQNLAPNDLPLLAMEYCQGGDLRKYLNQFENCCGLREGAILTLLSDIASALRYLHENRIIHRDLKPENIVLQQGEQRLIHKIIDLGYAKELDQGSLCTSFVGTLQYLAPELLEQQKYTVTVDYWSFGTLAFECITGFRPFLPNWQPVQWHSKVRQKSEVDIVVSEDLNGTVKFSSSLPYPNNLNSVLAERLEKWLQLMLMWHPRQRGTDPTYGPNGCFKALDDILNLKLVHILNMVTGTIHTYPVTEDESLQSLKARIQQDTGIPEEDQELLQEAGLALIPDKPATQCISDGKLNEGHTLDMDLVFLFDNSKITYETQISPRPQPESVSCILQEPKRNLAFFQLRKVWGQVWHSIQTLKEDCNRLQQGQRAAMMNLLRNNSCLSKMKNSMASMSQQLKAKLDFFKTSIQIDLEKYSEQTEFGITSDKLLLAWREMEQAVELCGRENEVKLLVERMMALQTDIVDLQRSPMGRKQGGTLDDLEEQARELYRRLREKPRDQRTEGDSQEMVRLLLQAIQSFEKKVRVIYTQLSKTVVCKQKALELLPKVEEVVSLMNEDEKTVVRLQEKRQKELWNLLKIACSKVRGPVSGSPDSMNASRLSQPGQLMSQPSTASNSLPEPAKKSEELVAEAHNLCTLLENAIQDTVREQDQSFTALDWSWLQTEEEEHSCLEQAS
Briefly: Inhibition of IKK-beta at 10 uM by HTRF assay relative to control. A digest of the protocol:
as §1

Assay [3] is described as follows: Inhibition of AMPKalpha at 10 uM by HTRF assay relative to control. A digest of the protocol: as §1
Assay [4] has as its target Ribosomal protein S6 kinase alpha-3 (Homo sapiens) (UniProt P51812). Kind of assay: Inhibition of RSK2 at 10 uM by HTRF assay relative to control. The procedure, abridged:
as §1

Assay [5] deals with T2, Tyrosine-protein kinase ZAP-70 (Homo sapiens) (UniProt P43403).
T2 sequence (whole entry): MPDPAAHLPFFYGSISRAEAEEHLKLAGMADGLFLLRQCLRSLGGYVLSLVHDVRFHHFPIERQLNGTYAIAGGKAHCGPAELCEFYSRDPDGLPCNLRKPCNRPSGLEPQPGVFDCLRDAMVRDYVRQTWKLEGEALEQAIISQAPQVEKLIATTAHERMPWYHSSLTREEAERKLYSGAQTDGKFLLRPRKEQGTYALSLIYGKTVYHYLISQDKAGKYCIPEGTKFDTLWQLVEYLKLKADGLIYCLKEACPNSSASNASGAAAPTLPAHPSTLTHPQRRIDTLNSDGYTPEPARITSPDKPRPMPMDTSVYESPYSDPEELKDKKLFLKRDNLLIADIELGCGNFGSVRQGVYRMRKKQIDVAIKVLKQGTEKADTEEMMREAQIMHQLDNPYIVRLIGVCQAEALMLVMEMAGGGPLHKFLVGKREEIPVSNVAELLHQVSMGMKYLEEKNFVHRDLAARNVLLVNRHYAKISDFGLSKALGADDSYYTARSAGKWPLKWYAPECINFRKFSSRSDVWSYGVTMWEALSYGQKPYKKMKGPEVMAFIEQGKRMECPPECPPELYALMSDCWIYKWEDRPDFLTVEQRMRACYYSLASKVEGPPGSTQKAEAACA
Briefly: Inhibition of ZAP70 at 10 uM by HTRF assay relative to control. The procedure, abridged: as §1

For assay [6], the target named is T3, Tyrosine-protein kinase JAK3 (Homo sapiens) (UniProt P52333).
T3 sequence (whole entry): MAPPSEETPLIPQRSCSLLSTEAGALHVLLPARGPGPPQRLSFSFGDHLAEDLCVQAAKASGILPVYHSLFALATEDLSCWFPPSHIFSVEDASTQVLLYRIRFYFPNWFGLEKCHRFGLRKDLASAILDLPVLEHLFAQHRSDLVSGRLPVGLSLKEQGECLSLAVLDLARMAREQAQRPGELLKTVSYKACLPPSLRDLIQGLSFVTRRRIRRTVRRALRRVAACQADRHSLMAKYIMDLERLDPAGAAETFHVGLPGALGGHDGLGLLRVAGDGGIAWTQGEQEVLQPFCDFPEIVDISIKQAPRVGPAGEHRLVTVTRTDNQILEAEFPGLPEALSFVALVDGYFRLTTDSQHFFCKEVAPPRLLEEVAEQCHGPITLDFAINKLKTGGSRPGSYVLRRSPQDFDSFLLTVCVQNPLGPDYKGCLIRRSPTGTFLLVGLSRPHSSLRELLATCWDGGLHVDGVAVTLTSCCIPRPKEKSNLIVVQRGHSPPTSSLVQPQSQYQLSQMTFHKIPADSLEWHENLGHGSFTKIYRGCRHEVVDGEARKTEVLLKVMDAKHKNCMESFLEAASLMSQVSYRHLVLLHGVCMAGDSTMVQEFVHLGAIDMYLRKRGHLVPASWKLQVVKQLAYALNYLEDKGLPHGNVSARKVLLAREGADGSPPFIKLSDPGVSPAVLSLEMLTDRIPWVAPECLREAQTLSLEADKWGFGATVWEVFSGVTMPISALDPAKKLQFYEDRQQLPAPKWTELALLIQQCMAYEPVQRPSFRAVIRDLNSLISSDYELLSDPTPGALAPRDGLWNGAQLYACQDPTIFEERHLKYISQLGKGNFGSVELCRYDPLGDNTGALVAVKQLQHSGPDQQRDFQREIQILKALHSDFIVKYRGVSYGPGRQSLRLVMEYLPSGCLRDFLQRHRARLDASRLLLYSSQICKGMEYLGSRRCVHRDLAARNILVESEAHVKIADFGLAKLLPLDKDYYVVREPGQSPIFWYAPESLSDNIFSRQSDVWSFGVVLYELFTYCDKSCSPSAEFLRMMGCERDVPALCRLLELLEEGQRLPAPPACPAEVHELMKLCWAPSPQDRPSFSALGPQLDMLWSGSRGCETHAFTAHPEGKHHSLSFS
Kind of assay: Inhibition of JAK3 at 10 uM by HTRF assay relative to control. A digest of the protocol:
as §1

SMILES strings stand for the structures.

Sequence of Ribosomal protein S6 kinase alpha-3 (Homo sapiens) (P51812 whole entry): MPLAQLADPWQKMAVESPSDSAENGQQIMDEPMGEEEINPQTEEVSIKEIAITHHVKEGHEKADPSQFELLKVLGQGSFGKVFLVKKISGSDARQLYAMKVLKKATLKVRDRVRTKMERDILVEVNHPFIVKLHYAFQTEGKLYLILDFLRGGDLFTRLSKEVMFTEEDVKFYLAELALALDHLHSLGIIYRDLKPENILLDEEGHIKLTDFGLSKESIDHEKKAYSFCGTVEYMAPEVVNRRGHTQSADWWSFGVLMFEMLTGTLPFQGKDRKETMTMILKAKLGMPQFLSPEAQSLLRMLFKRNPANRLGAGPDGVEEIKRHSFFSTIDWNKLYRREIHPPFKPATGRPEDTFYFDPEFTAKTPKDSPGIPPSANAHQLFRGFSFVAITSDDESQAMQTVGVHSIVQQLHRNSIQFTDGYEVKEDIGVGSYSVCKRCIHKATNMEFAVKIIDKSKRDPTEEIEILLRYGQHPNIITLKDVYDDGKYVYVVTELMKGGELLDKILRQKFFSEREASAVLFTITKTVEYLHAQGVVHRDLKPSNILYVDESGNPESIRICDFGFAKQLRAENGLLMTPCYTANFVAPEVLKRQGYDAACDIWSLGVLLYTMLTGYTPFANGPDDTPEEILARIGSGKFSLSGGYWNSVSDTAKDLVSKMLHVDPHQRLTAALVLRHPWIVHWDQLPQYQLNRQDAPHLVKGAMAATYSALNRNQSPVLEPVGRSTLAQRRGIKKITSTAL

For orientation: inhibition means the drop in the measured response relative to a control, in per cent. A higher inhibition goes with a response far below the control. For `Clc1ccc2sc(CN3CCN(c4ncnc5c4CN(Cc4ccccc4)CC5)CC3)cc2c1`, the inhibition amounted to 6% in assay [1]; 10% in assay [2]; 16% in assay [3]; 5% in assay [4]; 5% in assay [5]; 0% in assay [6].
`Cc1cccc(Nc2ncnc3c2CN(C(=O)c2ccc(N(C)C)c4ccccc24)CC3)c1`: the inhibition in assay [1] was 0%; in assay [2] it was 4%; in assay [3], 19%; in assay [4] it was 0%; in assay [5] it was 6%; in assay [6], 0%.
`Cc1cccc(Oc2ccnc(N3CCC[C@H]3C(=O)NCCCn3ccnc3)n2)c1`: the inhibition in assay [1] worked out at 1%; in assay [2], 2%; in assay [3], 9%; in assay [4] it was 0%; in assay [5] it was 2%; in assay [6], 7%.
As to `Cc1cccc(N(C)c2cc(Nc3cccc(C(=O)N4CCCC5CCCCC54)c3)ncn2)c1` (stereo not given), the inhibition in assay [1] amounted to 0%; in assay [2], 7%; in assay [3], 1%; in assay [4] it was 0%; in assay [5], 0%; in assay [6], 0%.
In the case of `Cc1ccc(CN2CCN(c3nccc(C(C#N)c4ccccn4)n3)CC2)cc1` (stereo not given), the inhibition in assay [1] turned out to be 5%; in assay [2], 7%; in assay [3], 7%; in assay [4], 0%; in assay [5], 4%; in assay [6], 10%.
Consider `COc1ccc(NC(=O)Cc2ccc(Nc3cc(N(C)c4cccc(C)c4)ncn3)cc2)cn1`, for which the inhibition in assay [1] worked out at 16%; in assay [2] it was 0%; in assay [3], 2%; in assay [4], 0%; in assay [5], 2%; in assay [6] it was 4%.
Regarding `Cc1cccc(N(C)c2cc(Nc3cccc(C(=O)NCc4ccc(N(C)C)cc4)c3)ncn2)c1`, the inhibition turned out to be 3% in assay [1]; 3% in assay [2]; 0% in assay [3]; 0% in assay [4]; 4% in assay [5]; 11% in assay [6].
Consider `Cc1cccc(N(C)c2cc(Nc3ccc(CC(=O)Nc4ccc5ncsc5c4)cc3)ncn2)c1`, for which the inhibition in assay [1] is 19%; in assay [2], 0%; in assay [3], 0%; in assay [4], 0%; in assay [5] it was 5%; in assay [6] it was 12%.
Regarding `CN(CCCn1ccnc1)C(=O)[C@@H]1CCCN1c1nccc(Nc2ccccc2)n1`, the inhibition in assay [1] came to 0%; in assay [2] it was 3%; in assay [3] it was 15%; in assay [4], 0%; in assay [5], 3%; in assay [6], 0%.
On to `O=C(CN1CCN(c2ncnc3c2CN(Cc2ccccc2)CC3)CC1)Nc1cc(F)ccc1F`, for which the inhibition in assay [1] came out at 0%; in assay [2], 0%; in assay [3], 0%; in assay [4] it was 0%; in assay [5], 5%; in assay [6], 2%.
On to `Cc1cccc(Oc2ccnc(N3CCN(C(=O)c4c(C)noc4C)CC3)n2)c1`, for which the inhibition in assay [1] was determined as 5%; in assay [2], 3%; in assay [3] it was 6%; in assay [4] it was 0%; in assay [5], 4%; in assay [6], 0%.
In the case of `Nc1nc(Nc2ccc(C(=O)NCCc3ccncc3)cc2)cc(N2CCOCC2)n1`, the inhibition in assay [1] was 0%; in assay [2], 4%; in assay [3], 0%; in assay [4] it was 0%; in assay [5], 6%; in assay [6], 0%.
Turning to `O=C(NCc1cccnc1)c1cccc(-c2ccc(Nc3ccc4ncsc4c3)nn2)c1`, the inhibition in assay [1] was 49%; in assay [2], 52%; in assay [3] it was 54%; in assay [4], 62%; in assay [5], 11%; in assay [6], 41%.
Regarding `CC(=O)N1CCN(C(=O)c2cccc(Nc3cc(N(C)c4cccc(C)c4)ncn3)c2)CC1`, the inhibition in assay [1] was found to be 21%; in assay [2], 1%; in assay [3], 0%; in assay [4], 14%; in assay [5], 9%; in assay [6] it was 15%.
For the compound `O=C(c1nc(SCc2ccc(Cl)cc2)n2ccccc12)N1CCN(c2cc(Nc3cccc(Br)c3)ncn2)CC1`, the inhibition in assay [1] is 14%; in assay [2], 1%; in assay [3], 5%; in assay [4] it was 0%; in assay [5], 1%; in assay [6], 0%.
Turning to `Cc1cccc(Nc2nccc3c2CN(C(=O)c2cc(C)n(C)c2C)CC3)c1`, the inhibition amounted to 0% in assay [1]; 0% in assay [2]; 1% in assay [3]; 0% in assay [4]; 4% in assay [5]; 0% in assay [6].
Regarding `Cc1cccc(N(C)c2cc(N3CCN(CC(=O)Nc4nc(-c5ccccc5)cs4)CC3)ncn2)c1`, the inhibition in assay [1] was determined as 0%; in assay [2] it was 9%; in assay [3] it was 14%; in assay [4] it was 0%; in assay [5], 2%; in assay [6], 0%.
Consider `COC[C@@H]1CCCN1C(=O)[C@@H]1CCCN1c1nccc(Nc2ccccc2)n1`, for which the inhibition in assay [1] came out at 0%; in assay [2] it was 6%; in assay [3], 15%; in assay [4] it was 0%; in assay [5] it was 6%; in assay [6] it was 1%.
Regarding `COc1ccc(-c2noc(CN3CCN(c4cc(Nc5cccc(O)c5)ncn4)CC3)n2)cc1`, the inhibition was determined as 0% in assay [1]; 2% in assay [2]; 4% in assay [3]; 0% in assay [4]; 0% in assay [5]; 9% in assay [6].
With `Cc1cccc(Oc2ccnc(N3CCN(CC(=O)Nc4cccc5c4CCCC5)CC3)n2)c1`, the inhibition in assay [1] was 0%; in assay [2], 0%; in assay [3] it was 0%; in assay [4] it was 0%; in assay [5] it was 1%; in assay [6], 0%.

The values are drawn from ChEMBL document CHEMBL1150387, “Development and experimental validation of a docking strategy for the generation of kinase-targeted libraries” (J Med Chem, 2008).
